Assay outcomes as filed in PubChem.
Sampled rows, rich in hits. Any-hit rate of the full collection: about 2.2%.
Statin myotox sup – suppressors of statin myotoxicity in C2C12 myotubes, primary screen, cell-based, single point, plate reader; AID 602340, 2012; C2C12 myotubes + simvastatin, ATP luminescence, 48 h; scaled: DMSO 0, geranylgeraniol control 100; hit rate 0.78% among 330,000; rescue of ATP level, % at 7.49 µM;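 active = mean ATP rescue above about 67%, or every replicate alone reaching that limit, limit read from the data, passing the limit was not always enough; inconclusive = no clear call, values can overlap the other calls; inactive = mean under the limit and some replicate under it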;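 also: myotubes were challenged with 10 µM simvastatin during compound exposure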
DENV2 CPE rescue – inhibitors of DENV2 cytopathic effect, primary screen, cell-based, plate reader, single concentration; DENV2-infected cells, cytopathic effect rescue; CPE inhibition, % at 9.99 µM; hit rate 1.7% among 350,000; AID 651640, 2012; in the data active = CPE inhibition above about 20%, passing the limit was not always enough; inconclusive = no clear call, values can overlap the other calls; tested in BHK-21 cells
E-selectin induc – E-selectin induction in HUVECs, primary screen, imaging, HUVEC, immunofluorescence imaging, single point | P16581 | normalized: neutral wells 0, TNF-alpha wells 100 | activation, % at 7.58 µM | hit rate 0.37% among 260,000;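 active = mean E-selectin-positive cell signal at least 10% of the positive control, reached in at least 60% of replicates, without over 20% cell loss; inconclusive = no rule given, readout overlaps actives, possibly toxicity-flagged; inactive = the rest, including those meeting only one limit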
Target sequence (P16581 whole entry, looked up): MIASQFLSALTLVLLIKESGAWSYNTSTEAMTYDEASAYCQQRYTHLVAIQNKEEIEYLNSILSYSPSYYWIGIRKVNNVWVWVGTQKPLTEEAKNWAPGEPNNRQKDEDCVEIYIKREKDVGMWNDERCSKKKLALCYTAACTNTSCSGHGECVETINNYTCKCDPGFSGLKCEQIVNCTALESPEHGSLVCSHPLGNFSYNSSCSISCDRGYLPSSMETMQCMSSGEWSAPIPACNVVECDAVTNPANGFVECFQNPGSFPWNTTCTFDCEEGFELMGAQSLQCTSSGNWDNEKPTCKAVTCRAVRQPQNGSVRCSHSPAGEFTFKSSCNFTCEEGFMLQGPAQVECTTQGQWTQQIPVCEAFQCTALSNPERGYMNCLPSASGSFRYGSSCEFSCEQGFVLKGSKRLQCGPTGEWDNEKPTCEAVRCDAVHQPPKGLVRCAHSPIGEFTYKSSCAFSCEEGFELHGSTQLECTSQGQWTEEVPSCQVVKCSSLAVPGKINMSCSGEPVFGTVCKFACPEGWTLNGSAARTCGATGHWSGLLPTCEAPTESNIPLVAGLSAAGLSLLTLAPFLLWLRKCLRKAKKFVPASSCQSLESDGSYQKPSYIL
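assay system = HUVEC, human umbilical vein endothelial cells | input = 3,000 HUVEC seeded per well | medium = EGM-2 growth medium on 0.1% gelatin-coated wells | dosing = one compound dose added by pin transfer | signal = immunofluorescence imaging | read-out basis = % PE-positive cells | control set = TNF-alpha, DMSO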
Of the large screens only hits and unclear results are named; the others gave an inactive call; ! = not active in a repeat.

COc1ccc2c3c(n(C)c2c1)[C@@H](CO)N(S(C)(=O)=O)CC31CCN(Cc2cncnc2)CC1	none (no result: Statin myotox sup)
C[C@@H]1CCCCO[C@@H](CN(C)S(=O)(=O)c2ccc(F)cc2)[C@@H](C)CN([C@@H](C)CO)C(=O)c2cc(NC(=O)Nc3cccc4ccccc34)ccc2O1	none
COc1cccc(S(=O)(=O)N2CCCCN3[C@H](C2)[C@@H](c2ccc(C#CC4CC4)cc2)[C@@H]3CO)c1	none
CC(C)=NNC(=O)CN1C(=O)NC2NC(=O)NC21 (centres undefined)	DENV2 CPE rescue 33.7 (no result: E-selectin induc)
Cc1ccc(NC2=CC(=O)CC(C)(C)C2)cc1F	none (no result: E-selectin induc)
Cc1ccc(S(=O)(=O)N(C)C[C@@H]2Oc3c(NC(=O)c4ccncc4)cccc3C(=O)N([C@@H](C)CO)C[C@H]2C)cc1	none
C[C@H]1CN([C@@H](C)CO)C(=O)Cc2cc(NC(=O)NC3CCCCC3)ccc2O[C@@H]1CN(C)Cc1ccc(-c2ccccc2)cc1	DENV2 CPE rescue 31
O=C([C@H]1N[C@H]2c3ccc(C4=CCCCC4)c(=O)n3C[C@H]2[C@@H]1CO)N1CCc2ccccc2C1	none (no result: DENV2 CPE rescue)
CCCNC(=O)Nc1ccc2c(c1)OC[C@@H](C)N(Cc1ccc(-c3ccccn3)cc1)C[C@@H](C)[C@H](OC)CN(C)C2=O	none
Cc1ccccc1C[n+]1cccc2ccccc21	DENV2 CPE rescue 30.6
COC(=O)C1(C(=O)OC)c2ccccc2N(S(=O)(=O)c2ccc(C)cc2)C1CC(C)=O (centres undefined)	none (no result: Statin myotox sup)
Cc1cnc(-c2nnc(N(C)C(=O)c3cccnc3)s2)cn1	Statin myotox sup 108 (no result: DENV2 CPE rescue, E-selectin induc)
O=c1c2c3c(sc2nc2n1CCC2)CCCC3	none
C[C@H]1CN([C@@H](C)CO)C(=O)c2cccc(NC(=O)Nc3ccc4c(c3)OCO4)c2O[C@@H]1CN(C)Cc1ccccc1	DENV2 CPE rescue 39.2 (no result: Statin myotox sup)
CN(C)CC(=O)Nc1ccc2c(c1)[C@H]1C[C@H](CC(=O)NCC3CC3)O[C@@H](CO)[C@H]1O2	none
N#Cc1c2n(c3c(=O)n(Cc4ccccc4)cnc13)CCCC2	none (no result: E-selectin induc)
CC(Sc1nc(O)c(Cc2ccccc2)c(=O)[nH]1)C(=O)Nc1cccc(Cl)c1 (centres undefined)	none (no result: DENV2 CPE rescue, E-selectin induc)
Brc1ccc(-c2noc3c2-c2nc(-c4ccccc4)sc2CC3)cc1	DENV2 CPE rescue 129
COc1ccc(S(=O)(=O)Nc2ccc3c(c2)CC(=O)N([C@@H](C)CO)C[C@H](C)[C@@H](CN(C)Cc2ccc(-c4ccccc4)cc2)O3)cc1	none
Cc1cc2ccccn2c1C(=S)NC(=O)c1ccccc1	none (no result: E-selectin induc)
CNc1cccc(-c2ccccc2C(C)=O)n1	none
Cc1ccc(S(=O)(=O)Nc2ccc3c(c2)CC(=O)N([C@H](C)CO)C[C@H](C)[C@H](CN(C)C(=O)Nc2ccc4c(c2)OCO4)O3)cc1	none
O=C(Nc1ccccc1F)N1CC(=O)N2[C@H](C1)[C@H](c1ccc(C#Cc3ccccc3)cc1)[C@@H]2CO	none (no result: Statin myotox sup)
CC(=O)Nc1ccc2c(c1)C(=O)N(C)[C@H]1CC[C@H](CC(=O)NCc3ccc4c(c3)OCO4)O[C@@H]1CO2	none
O=C(c1cnccn1)N1CC(=O)N2[C@H](C1)[C@H](c1ccc(C#CCC3CCCC3)cc1)[C@@H]2CO	none (no result: Statin myotox sup)
C[C@@H]1CN([C@H](C)CO)C(=O)Cc2cc(NC(=O)CCCN(C)C)ccc2O[C@H]1CN(C)Cc1ccc(Oc2ccccc2)cc1	none
C[C@@H]1CN([C@H](C)CO)C(=O)c2cc(C#CCN(C)C)cnc2O[C@@H]1CN(C)Cc1ccc(F)cc1	none
CC(C)NC(=O)N1CC(=O)N2[C@H](CO)[C@H](c3ccc(C#CCN(C)C)cc3)[C@@H]2C1	DENV2 CPE rescue 23 (no result: Statin myotox sup)
O=C1C=C(c2cccc(Br)c2)C[C@@H](c2ccc(Cl)cc2)C1	DENV2 CPE rescue 32
Cc1noc(C)c1NC(=O)Nc1cccc2c1O[C@H](CN(C)CC1CCCCC1)[C@H](C)CN([C@H](C)CO)C2=O	none
COc1cc(/C=N/NC(=O)c2ccc(CN3C(=O)c4cccc5cccc3c45)cc2)cc(OC)c1O	Statin myotox sup 87
CCOC(=O)c1[nH]c(C)c(C(=O)NC2CCCCC2)c1C	none
O=S(=O)(NC[C@@H]1N[C@H](CO)[C@@H]1c1ccc(C2=CCCC2)cc1)c1ccccc1	none
CC(C)(C)NC(=O)c1cccc(NC(=O)c2ccc3c(c2)C(=O)N(C(C)(C)C)C3=O)c1	DENV2 CPE rescue 44
COc1ccc([Si](C)(C)[C@@H]2[C@@H](CCO)O[C@]3(C(=O)N4c5c(cc(OC)cc53)C(C)=CC4(C)C)[C@H]2C)cc1	none (no result: Statin myotox sup, E-selectin induc)
CCS(=O)(=O)c1ncc(Cl)c(C(=O)Nc2ccccc2OC)n1	Statin myotox sup 143.9 (no result: E-selectin induc)
Cc1ccc(Sc2c([N+](=O)[O-])c(=O)n(C)c3ccccc23)cc1	Statin myotox sup 90 (no result: E-selectin induc)
COc1ccccc1NC(=O)N[C@@H]1CC[C@H](CC(=O)N[C@@H](C)c2ccccc2)O[C@H]1CO	none
C[C@H]1CN([C@@H](C)CO)C(=O)Cc2cc(NC(=O)NC3CCCCC3)ccc2O[C@H]1CN(C)Cc1ccc(-c2ccccc2)cc1	none
CC(C)Cn1c(=O)c2ccccc2n2c(CCC(=O)O)nnc12	DENV2 CPE rescue 70.2
CCCC#Cc1ccc([C@H]2[C@H]3CN(C(=O)NC4CCCC4)CC(=O)N3[C@H]2CO)cc1	none (no result: Statin myotox sup)
O=C1C=C(c2c(O)ccc3ccccc23)c2ccccc2C1=O	none
O=C(N[C@@H]1CC[C@@H](CC(=O)N2CCN(c3ccccc3)CC2)O[C@H]1CO)c1ccncc1	DENV2 CPE rescue 30.9
Cc1ccn2c(NC3CCCCC3)c(-c3cccc(SC4CCCCC4)c3)nc2c1	DENV2 CPE rescue inconclusive
CCC(=O)Nc1cc(C(F)(F)F)ccc1N1CCOCC1	none (no result: DENV2 CPE rescue, E-selectin induc)
Cc1cc(C(=O)Nc2cccc3c2O[C@@H](CN(C)Cc2ccc(C(=O)O)cc2)[C@@H](C)CN([C@H](C)CO)C3=O)n(C)n1	DENV2 CPE rescue 50.4
Cc1noc(C)c1NC(=O)Nc1ccc2c(c1)C(=O)N([C@H](C)CO)C[C@@H](C)[C@H](CN(C)S(=O)(=O)c1ccc(Cl)cc1)O2	none
N#C[C@@H]1[C@H](c2ccccc2C2=CCCC2)[C@H](CO)N1C(=O)C1CC1	DENV2 CPE rescue 22 (no result: Statin myotox sup)
C[C@@H]1CN([C@H](C)CO)C(=O)c2cc(NC(=O)Nc3ccc4c(c3)OCO4)ccc2O[C@@H]1CN(C)Cc1ccc(-c2ccccc2)cc1	none (no result: Statin myotox sup)
COc1ccc(N(Cc2cc3ccccc3[nH]c2=O)S(=O)(=O)c2ccccc2)cc1	Statin myotox sup 182
Cc1noc(C)c1S(=O)(=O)Nc1ccc2c(c1)C(=O)N([C@@H](C)CO)C[C@H](C)[C@H](CN(C)Cc1ccccc1)O2	none
COc1ccc(NC(=O)N(C)C[C@@H]2Oc3ccc(NC(=O)Nc4ccc(C(F)(F)F)cc4)cc3CC(=O)N([C@H](C)CO)C[C@@H]2C)cc1	DENV2 CPE rescue 52.8
C/C=C/c1ccc([C@@H]2[C@H](CO)N(C(=O)CN(C)C)C23CN(C(=O)C2CCOCC2)C3)cc1	none (no result: Statin myotox sup)
Cc1noc(C)c1S(=O)(=O)N(C)C[C@@H]1Oc2c(cccc2N(C)C)C(=O)N([C@@H](C)CO)C[C@H]1C	none
